The values below come from ChEMBL document CHEMBL2034895, “Antimicrobial metabolites from the Paracel Islands sponge Agelas mauritiana” (J Nat Prod, 2012).

Structures are written as SMILES.

Assay type in all cases: functional, organism-based
One assay deals with Leishmania donovani. In words: Antileishmanial activity against Leishmania donovani promastigotes after 72 hrs by alamar blue assay. Put shortly:
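L. donovani promastigote culture at 2 × 10^6 cells/mL was exposed to diluted compound in microplate wells and incubated at 26 °C for 72 h. Promastigote growth was read by Alamar blue. Pentamidine and amphotericin B were the reference drugs.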

The next assay concerns Cryptococcus neoformans. In words: Antifungal activity against Cryptococcus neoformans ATCC 90113 by M27A2 method.
Assay [1] relates to Staphylococcus aureus. In words: Antibacterial activity against methicillin-resistant Staphylococcus aureus ATCC 33591 by CLSI method. The gist of the method: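 Methicillin-resistant S. aureus ATCC 33591 tested by a modified CLSI (formerly NCCLS) susceptibility method. Ciprofloxacin was included as the control drug in each assay.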
In assay [2] the test system is Staphylococcus aureus. In words: Antibacterial activity against Staphylococcus aureus ATCC 29213 by CLSI method.

A word on the IC50: it is the concentration that gives 50% inhibition. Read a high IC50 as lower potency. As usually defined, the IC90 is the concentration at which the effect reaches the 90% level. A high value points to weaker potency. By MIC is commonly meant the least concentration at which growth counts as inhibited. In the assay with Leishmania donovani, `C=C1CC[C@@H]2C(C)(C)CCC[C@@]2(C)[C@@H]1CC/C(C)=C/C[n+]1cn(C)c2nc[nH]/c(=N\O)c21` came in with an IC50 of 29.3 µg/mL and an IC90 of 34 µg/mL. In the assay on Cryptococcus neoformans, this molecule showed an IC50 of 5.94 µg/mL and an MIC of 10 µg/mL.
For the molecule `CC1=CCC[C@@H]2[C@@](C)(CC/C(C)=C/C[n+]3cn(C)c4nc[nH]/c(=N/O)c43)[C@H](C)CC[C@@]12C` [AGELOXIME B], the 50% inhibitory concentration (IC50) in the assay on Leishmania donovani turned out to be 28.5 µg/mL; in the assay with Staphylococcus aureus [1], 9.2 µg/mL; in the assay on Staphylococcus aureus [2] it was 7.21 µg/mL; with Cryptococcus neoformans, 4.96 µg/mL. In the assay with Leishmania donovani, this molecule had an IC90 of 33.2 µg/mL. Further, the MIC in the assay on Staphylococcus aureus [1] was 20 µg/mL; in the assay on Staphylococcus aureus [2], 10 µg/mL; against Cryptococcus neoformans it was 10 µg/mL.
